From ChEMBL document CHEMBL1772954, “Antifungal, cytotoxic and SAR studies of a series of N-alkyl, N-aryl and N-alkylphenyl-1,4-pyrrolediones and related compounds” (Bioorg Med Chem, 2011)
≈ marks a conversion by molar mass, not a printed value.

Experiments:
Type in all cases: functional
Aspergillus flavus = assay: Antifungal activity against Aspergillus flavus ATCC 9170
Summary of the method: (§1)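 Broth microdilution per CLSI M38-A2 in RPMI-1640 with MOPS at pH 7.0. Inoculum 1-5 × 10^3 CFU/mL, with twofold compound dilutions spanning 250-0.24 µg/ml (final DMSO <1%). Plates incubated at 35 °C, moist and dark, and read when the control fungus had grown. MIC is total growth inhibition. MFC comes from subculturing clear wells in duplicate onto SDA.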

[1] = tested on: Trichophyton mentagrophytes; assay: Antifungal activity against Trichophyton mentagrophytes ATCC 9972
Summary of the method: (§2)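 Dermatophytes tested by CLSI M38-A2 microdilution in MOPS-buffered RPMI-1640 at pH 7.0. Inoculum 1-5 × 10^3 CFU/mL; compounds 250 to 0.24 µg/ml in twofold steps, final DMSO <1%. Incubated at 28 °C in a moist, dark chamber and read according to control growth. MIC is the lowest concentration with complete inhibition. MFC is the lowest concentration with no growth after duplicate subculture on SDA.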

Cryptococcus neoformans = assay: Antifungal activity against Cryptococcus neoformans ATCC 32264
Summary of the method: (§3)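 CLSI M27-A3 broth microdilution in RPMI-1640 buffered to pH 7.0 with MOPS. Inoculum 1-5 × 10^3 CFU/mL. Compound twofold dilutions from 250 to 0.24 µg/ml, final DMSO <1%. Incubated at 35 °C in a moist, dark chamber and read at 48 h. MIC is the lowest concentration giving total growth inhibition. For MFC, 5 µL from clear wells was plated in duplicate on SDA; MFC is the lowest concentration with no growth.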

Candida tropicalis = assay: Antifungal activity against Candida tropicalis C 131 2000; summary of the method: as §3
Aspergillus fumigatus = assay: Antifungal activity against Aspergillus fumigatus ATCC 26934; summary of the method: as §1
Aspergillus niger = assay: Antifungal activity against Aspergillus niger ATCC 9029; summary of the method: as §1
Candida albicans = assay: Antifungal activity against Candida albicans ATCC 10213; summary of the method: as §3
Saccharomyces cerevisiae = assay: Antifungal activity against Saccharomyces cerevisiae ATCC 9763; summary of the method: as §3
Trichophyton rubrum = assay: Antifungal activity against Trichophyton rubrum C 113 2000; summary of the method: as §2
Nannizzia gypsea = assay: Antifungal activity against Microsporum gypseum C 115 2000; summary of the method: as §2

Row | SMILES | MIC (Aspergillus flavus) [mg/L] | MIC [1] [mg/L] | MIC (Cryptococcus neoformans) [mg/L] | MIC (Candida tropicalis) [mg/L] | MIC (Aspergillus fumigatus) [mg/L] | MIC (Aspergillus niger) [mg/L] | MIC (Candida albicans) [mg/L] | MIC (Saccharomyces cerevisiae) [mg/L] | MIC (Trichophyton rubrum) [mg/L] | MIC (Nannizzia gypsea) [mg/L] | MFC (Aspergillus flavus) [mg/L] | MFC [1] [mg/L] | MFC (Cryptococcus neoformans) [mg/L] | MFC (Candida tropicalis) [mg/L] | MFC (Aspergillus fumigatus) [mg/L] | MFC (Aspergillus niger) [mg/L] | MFC (Candida albicans) [mg/L] | MFC (Saccharomyces cerevisiae) [mg/L] | MFC (Trichophyton rubrum) [mg/L] | MFC (Nannizzia gypsea) [mg/L]
1 | CC1=CC(=O)N(c2ccccc2)C1O (stereo not given) | > 250 | > 250 | 250 (≈ 1320 µM) | > 250 | > 250 | > 250 | > 250 | > 250 | > 250 | > 250 | > 250 | > 250 | > 250 | > 250 | > 250 | > 250 | > 250 | > 250 | > 250 | > 250
2 | CC1=CC(=O)N(CCc2ccccc2)C1O (stereo not given) | > 250 | > 250 | > 250 | > 250 | > 250 | > 250 | > 250 | > 250 | > 250 | > 250 | > 250 | > 250 | > 250 | > 250 | > 250 | > 250 | > 250 | > 250 | > 250 | > 250
3 | CC1=CC(=O)N(CCCc2ccccc2)C1O (stereo not given) | > 250 | 250 (≈ 1080 µM) | 250 (≈ 1080 µM) | > 250 | > 250 | > 250 | > 250 | > 250 | 250 (≈ 1080 µM) | 250 (≈ 1080 µM) | > 250 | > 250 | > 250 | > 250 | > 250 | > 250 | > 250 | > 250 | > 250 | > 250
4 | CC1=CC(=O)N(CCCCc2ccccc2)C1O (stereo not given) | > 250 | > 250 | > 250 | > 250 | > 250 | > 250 | > 250 | > 250 | > 250 | > 250 | > 250 | > 250 | > 250 | > 250 | > 250 | > 250 | > 250 | > 250 | > 250 | > 250
5 | O=C1CCC(=O)N1Cc1ccccc1 | > 250 | > 250 | > 250 | > 250 | > 250 | > 250 | > 250 | > 250 | > 250 | > 250 | > 250 | > 250 | > 250 | > 250 | > 250 | > 250 | > 250 | > 250 | > 250 | > 250
6 | O=C1CCC(=O)N1c1ccccc1 | > 250 | > 250 | > 250 | > 250 | > 250 | > 250 | > 250 | > 250 | > 250 | > 250 | > 250 | > 250 | > 250 | > 250 | > 250 | > 250 | > 250 | > 250 | > 250 | > 250

Continued, in another order:

Row | MIC (Aspergillus flavus) [mg/L] | MIC [1] [mg/L] | MIC (Cryptococcus neoformans) [mg/L] | MIC (Candida tropicalis) [mg/L] | MIC (Aspergillus fumigatus) [mg/L] | MIC (Aspergillus niger) [mg/L] | MIC (Candida albicans) [mg/L] | MIC (Saccharomyces cerevisiae) [mg/L] | MIC (Trichophyton rubrum) [mg/L] | MIC (Nannizzia gypsea) [mg/L] | SMILES | MFC (Aspergillus flavus) [mg/L] | MFC [1] [mg/L] | MFC (Cryptococcus neoformans) [mg/L] | MFC (Candida tropicalis) [mg/L] | MFC (Aspergillus fumigatus) [mg/L] | MFC (Aspergillus niger) [mg/L] | MFC (Candida albicans) [mg/L] | MFC (Saccharomyces cerevisiae) [mg/L] | MFC (Trichophyton rubrum) [mg/L] | MFC (Nannizzia gypsea) [mg/L]
7 | > 250 | > 250 | > 250 | > 250 | > 250 | > 250 | > 250 | > 250 | > 250 | > 250 | CC1=CC(=O)N(Cc2ccccc2)C1O (stereo not given) | > 250 | > 250 | > 250 | > 250 | > 250 | > 250 | > 250 | > 250 | > 250 | > 250
8 | > 250 | > 250 | > 250 | > 250 | > 250 | > 250 | > 250 | > 250 | > 250 | > 250 | CC1=CC(O)N(c2ccccc2)C1=O (stereo not given) | > 250 | > 250 | > 250 | > 250 | > 250 | > 250 | > 250 | > 250 | > 250 | > 250
9 | > 250 | > 250 | > 250 | > 250 | > 250 | > 250 | > 250 | > 250 | > 250 | > 250 | CC1=CC(O)N(Cc2ccccc2)C1=O (stereo not given) | > 250 | > 250 | > 250 | > 250 | > 250 | > 250 | > 250 | > 250 | > 250 | > 250
